Screens (PubChem BioAssay)
GSH fluor: compound fluoresces at 488/530 nm on GSH beads | fluorescence (KMESF) at 10 µM | GSH beads flow cytometry, compound fluorescence 488/530 nm; stronger effect = higher value | actives 0.25% (n = 190,000); in the data active = fluorescence above about 89;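 also: glutathione beads carrying GST-tagged Bcl family fusion proteins plus one bare bead set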
ABCG2 block: inhibitors of human ABCG2 transporter, ABCB1 counter-screen; Q9UNQ0; inhibition, % at 6.6 µM; IgMXP3 cells, JC-1 efflux, flow cytometry; actives 0.1% (n = 190,000); AID 1325;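 active = inhibition above 80%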
Target sequence (Q9UNQ0 whole entry, looked up): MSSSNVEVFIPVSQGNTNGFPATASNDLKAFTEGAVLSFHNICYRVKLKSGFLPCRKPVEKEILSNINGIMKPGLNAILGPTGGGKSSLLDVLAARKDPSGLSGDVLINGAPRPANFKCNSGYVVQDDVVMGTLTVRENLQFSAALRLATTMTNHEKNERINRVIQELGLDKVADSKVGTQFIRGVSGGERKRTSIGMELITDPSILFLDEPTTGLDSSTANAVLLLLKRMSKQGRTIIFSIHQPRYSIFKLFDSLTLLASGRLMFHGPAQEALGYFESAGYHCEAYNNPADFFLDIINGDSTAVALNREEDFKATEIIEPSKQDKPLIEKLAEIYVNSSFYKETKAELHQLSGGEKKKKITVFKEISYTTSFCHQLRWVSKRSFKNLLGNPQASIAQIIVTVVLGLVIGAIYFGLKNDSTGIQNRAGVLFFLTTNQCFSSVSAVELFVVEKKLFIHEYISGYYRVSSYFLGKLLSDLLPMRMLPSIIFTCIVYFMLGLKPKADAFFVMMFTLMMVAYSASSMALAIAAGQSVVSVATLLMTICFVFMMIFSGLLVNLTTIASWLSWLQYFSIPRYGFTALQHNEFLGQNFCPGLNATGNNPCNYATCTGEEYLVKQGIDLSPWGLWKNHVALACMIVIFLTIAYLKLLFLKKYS
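System: two drug-resistant human cell lines, ABCG2 and ABCB1; controls: nicardipine high and DMSO low controls; times: 10 min exposure at 25 °C with rotation, no wash; detection: flow cytometry of retained JC-1 fluorescence; read-out basis: percent efflux inhibition, scaled nicardipine 100% to DMSO 0%; doses: one concentration, 6.6 µM final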
Avidin bead fluor: avidin bead compound fluorescence profile. AID 1775. actives 0.38% (n = 220,000). Avidin beads, compound fluorescence 488/530 nm, flow cytometry; stronger effect = higher value. fluorescence (KMESF) at 10 µM; in the data active = fluorescence above about 47
PKD1 kinase inh: blocks activity of human protein kinase D1. actives 0.056% (n = 200,000). PKD1 kinase fluorescence polarization assay. inhibition, % (no concentration beside the values). AID 797
L major viab: inhibitors of Leishmania major promastigote growth. Leishmania major promastigotes, resazurin fluorescence viability. inhibition, % at 10 µM. actives 9% (n = 200,000). AID 1063;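 also: promastigotes grown with compound for 44 hours at 28 °C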
ABCB1 inh: blocks JC-1 efflux by human ABCB1 transporter. P08183. CCRF-Adr cells, flow cytometry. inhibition, % at 6.6 µM. actives 0.067% (n = 190,000); in the data active = inhibition above about 40%;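 also: higher value means more JC-1 retained so stronger ABCB1 efflux block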
Large screens that a line does not name were inactive. The entries come from a sample that favours hits as a whole. Rule as the data show it, unless noted: active = inhibition above about 50%; inactive = the rest.

CCCC(=O)OCCNc1cc(SCc2ccco2)c2nonc2c1[N+](=O)[O-]	none
CC(C)c1ccccc1NC(=S)NC(C)c1ccccc1 (centres undefined)	L major viab 97.4
Cc1ccsc1/C=C(\C(=O)c1ccc(OC(C)C)cc1)c1nc2ccccc2o1	L major viab 100.1
O=C(/C(=C/O)N=Nc1ccc(Cl)cc1)c1ccncc1	L major viab 99.7
Cc1c(Cl)ccc2c(C(=O)NCCN3CCCCC3)cc(-c3ccccn3)nc12	L major viab 79
O=C(CN(C(=O)CSc1nnc(COc2ccccc2)o1)c1ccc(F)cc1)NC1CCCCC1	L major viab 52.4
COc1ccccc1OCC(=O)N/N=C/C=C/c1ccc([N+](=O)[O-])o1	L major viab 100
CCn1c(C)c(C(C)=O)c(N2CCN(c3cccc(Cl)c3)CC2)nc1=S	none
Cc1ccc[n+](C(C)C(=O)c2ccc(-c3ccccc3)cc2)c1 (centres undefined)	L major viab 98
CC1=NN(c2ccccc2)C(=O)/C1=C/C=C/C=C/N(C)C	none
CCOc1ccc2nc(Nc3nc(CSc4nnnn4-c4ccccc4)cc(=O)[nH]3)nc(C)c2c1	L major viab 50.2
Cc1cccc(OCCC(=O)Nc2ccc(C)c(S(=O)(=O)N3CCCCC3)c2)c1	none
COC(=O)c1c(C)[nH]c(C)c1-c1cccc([N+](=O)[O-])c1	none
CCC(C)NC(=S)Nc1ccc2nc(N3CCN(CC)CC3)cc(C)c2c1 (centres undefined)	L major viab 94.2
O=C(NCCN1CCOCC1)C1CCN(c2ncnc3c2sc2cccc(F)c23)CC1	none
C(=N\Nc1nc(Nc2ccccc2)nc(N2CCOCC2)n1)/c1c[nH]c2ccccc12	L major viab 96.6
COCCn1c(SCC(=O)N2CC(=O)Nc3ccccc32)nc2ccccc2c1=O	none
CCOc1cc(C(=O)Nc2cccc3ncccc23)cc(OCC)c1OCC	none
C=CCn1cc(/C=N/Nc2nc3ccccc3[nH]2)c2ccccc21	L major viab 101
CC1=NN(c2ccc(C)cc2)C(=O)/C1=C\C=C\c1ccccc1	L major viab 99.8
Clc1ccc2c(N/N=C/c3cccc(Br)c3)ccnc2c1	L major viab 100
Cn1cnnc1SCc1ccc(C(=O)N=Nc2c(O)n(Cc3ccc(Cl)cc3)c3ccccc23)cc1	L major viab 98.6
CCOc1ccc(-c2c(=O)n(OCc3ccccc3Br)c3ccccc3[n+]2[O-])c(OCC)c1	none
Oc1[nH]c2c(Cl)cc(Cl)cc2c1N=NC(=S)NCC1CCCO1 (centres undefined)	L major viab 97.5
COc1cc(CNCCc2c[nH]c3ccccc23)ccc1OCc1ccc(F)cc1	L major viab 100
CC(C)c1ccc(-n2cccc2/C=C2/C(=N)N3C=CSC3=NC2=O)cc1	L major viab 98
COc1cc(/C=N/N=C(N)N)ccc1OCc1ccccc1Cl	L major viab 100.5
COC(=O)c1ccc(NC(=S)N(Cc2cccnc2)Cc2ccco2)cc1	L major viab 100
CCN1/C(=C/c2sc(-c3ccccc3C)c[n+]2C)Sc2ccccc21	L major viab 100
N#Cc1cnn2ccc(-c3ccc4c(c3)CCC4)nc12	none
Cc1cc(N/N=C/c2c(O)ccc3ccccc23)nc(-c2ccccc2O)n1	L major viab 96.8
CN(C)CCNc1c2c(nc3nnnn13)CCCC2	none
OCCN(CCO)CC(O)COCCC12CC3CC(CC(C3)C1)C2 (centres undefined)	L major viab 71
CCOC(=O)C1(Cc2ccccc2)CCN(Cc2cc(OC)c3c(c2)OCO3)CC1	L major viab 91
CCOC(=O)c1[nH]ncc1CN1CCCC(C(=O)c2ccc(OC)c(OC)c2)C1 (centres undefined)	none
CN1CCN(C(=S)NC(=O)c2ccc(S(=O)(=O)N3CCOCC3)cc2)CC1	none
Nc1nc(N2CCCCC2)nc2ccccc12	none
Cc1ccc(NC(=O)c2cc(C(=O)c3cc(Cl)ccc3O)cn(-c3ccc(C)cc3)c2=O)cc1	L major viab 99.1
CCN(CC)C(=O)CSc1nc(N)c2c3c(sc2n1)CC(C)CC3 (centres undefined)	L major viab 64
Cc1ccc(CN=c2c([N+](=O)[O-])nn(-c3ccc4c(c3)OCCO4)n2O)cc1	L major viab 98.0
CCOC(=O)c1cnc2c(-c3ccc(F)cc3)cnn2c1C(F)(F)F	L major viab 97
CC(C)C(=O)NC(c1ccc([N+](=O)[O-])cc1)c1c(O)ccc2ccccc12 (centres undefined)	L major viab 97.2
CC[C@H]1OC(=O)C[C@@H](O)[C@H](C)[C@@H](O[C@@H]2O[C@H](C)C[C@H](N(C)C)[C@H]2O)[C@@H](CC=O)C[C@@H](C)C(=O)C=C[C@]2(C)O[C@H]2[C@@H]1C	none (no result: GSH fluor, ABCG2 block, PKD1 kinase inh, L major viab, ABCB1 inh)
CN1CCC(Oc2ccccc2Sc2ccccc2)CC1	L major viab 100.3
COc1c(C)cc(C(=O)C2CCCN(Cc3cccc4nccnc34)C2)cc1C (centres undefined)	L major viab 99.3
Cc1ccccc1S(=O)(=O)Cc1ccc(C(=O)NCc2cccs2)o1	none
CC(=O)c1ccc(OCCCC(=O)NC2CCCc3ccccc32)cc1 (centres undefined)	none
CC1CCCN(C(=O)c2ccc3c(c2NCCO)C(=O)c2ccccc2C3=O)C1 (centres undefined)	L major viab 91
O=C(Nc1ccc(N2CCCC2)cc1)C(Cl)c1ccccc1 (centres undefined)	L major viab 98.9
Cc1ccc(C(=O)O)cc1NC(=O)CSc1ncnc2sc3c(c12)CCC3	none (no result: GSH fluor, ABCG2 block, PKD1 kinase inh, L major viab, ABCB1 inh)
Cc1nn(C)c(=O)c(N)c1-c1cc(-c2ccc(Cl)c(Cl)c2)n[nH]1	none (no result: GSH fluor, ABCG2 block, PKD1 kinase inh, L major viab, ABCB1 inh)
O=C(Nc1ccc(Cl)cc1)NC1CCCCC1	none
O=C(CSc1nnc(-c2ccncc2)o1)N1CCc2ccccc2C1	Avidin bead fluor 47
O=C(c1ccccc1)N1CCN(c2ccc([N+](=O)[O-])cc2-n2cccc2)CC1	none (no result: GSH fluor, ABCG2 block, PKD1 kinase inh, L major viab, ABCB1 inh)
CCOC(=O)C1CCN(C(=O)c2cc(C(C)(C)C)nn2Cc2ccccc2)CC1	none (no result: GSH fluor, ABCG2 block, PKD1 kinase inh, L major viab, ABCB1 inh)
COc1ccc(C(=O)/C=C/Nc2ccc(S(=O)(=O)Nc3onc(C)c3C)cc2)cc1	L major viab 66
CN1CCN(C(=O)c2cc(-c3ccccc3)on2)CC1	L major viab 70
COc1cc(/C=N/n2cnnc2)ccc1OCc1ccc(C)cc1	L major viab 96.2
COc1cccc(N2CCN(c3ncnc4c3[nH]c3ccc(F)cc34)CC2C)c1 (centres undefined)	L major viab 100
CCCOC(=O)c1ccc(NC(=O)c2ccccc2[N+](=O)[O-])cc1	none
CC(=O)c1cccc(NC(=O)NNC(=O)CCC(=O)Nc2ccc(C)c(C)c2)c1	none
N#Cc1ccc(OCc2nnc(SCC(=O)c3ccccc3)n2-c2ccccc2)cc1	none
Cc1ccc(CN2CCN(C(=O)C3CCCO3)CC2)cc1 (centres undefined)	none
C=CCc1cc(C=O)cc(OC)c1OCc1ccc(Cl)cc1	none
Cc1ccc2nc(C3CCCN(C(=S)Nc4cccc(C)c4C)C3)[nH]c2c1 (centres undefined)	L major viab 82.0
CC1CCc2c(nc3sc4c(c3c2N)CCCC4)C1 (centres undefined)	L major viab 97.4
